Source: ChEMBL document CHEMBL3817745, “Structure-Activity Relationship for the 4(3H)-Quinazolinone Antibacterials” (J Med Chem, 2016)
Converted amounts (≈) assume the structure as drawn.

How the values were obtained:
[1] = tested on: Staphylococcus aureus; assay: Antibacterial activity against methicillin-susceptible Staphylococcus aureus ATCC 29213 incubated for 16 to 20 hrs by microdilution method; assay type: functional
[2] = tested on: Mus musculus; assay: AUC (0 to last) in ICR mouse peritonitis model infected with methicillin resistant Staphylococcus aureus ATCC 27660 at 5 mg/kg, iv administered as single dose measured up to 8 hrs by UPLC analysis; assay type: ADME, organism-based; set-up: dose 5 mg/kg, route intravenous, time 0 - last; conditions: in vivo
Method in brief: (§1)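 Fast PK: female ICR mice (n = 2 per time point) given single tail-vein iv injection at 5, 10 or 20 mg/kg in 25% DMSO/65% propylene glycol/10% water (2.5, 5 or 10 mg/mL); terminal cardiac blood at 5 min, 40 min, 2, 4, 8 h; plasma analysed by UPLC with internal standard calibration.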

[3] = tested on: HepG2; assay: Cytotoxicity against human HepG2 cells incubated for 16 hrs by XTT assay; assay type: cell-based; conditions: HepG2, 16 h
Method in brief: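 HepG2 cells were tested with an XTT viability read-out, in triplicate. IC50 was obtained by nonlinear regression.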

[4] = Hemolytic activity against human RBC at 64 ug/ml relative to control; assay type: ADME, cell-based, Erythrocyte; conditions: erythrocyte
Method in brief: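 Hemolysis was measured at a fixed 64 μg/mL on a 10% red-cell suspension from heparinized human blood. Triton-X served as the positive control, and results are given as percent hemolysis.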

[5] = tested on: Staphylococcus aureus; assay: Antibacterial activity against mecA-positive methicillin/oxacillin/tetracycline-resistant Staphylococcus aureus ATCC 27660 incubated for 16 to 20 hrs by microdilution method; assay type: functional
[6] = tested on: Staphylococcus aureus; assay: Antibacterial activity against mecA-positive multidrug resistant Staphylococcus aureus COL NRS100 incubated for 16 to 20 hrs by microdilution method; assay type: functional
[7] = tested on: Staphylococcus aureus; assay: Antibacterial activity against mecA-positive multidrug resistant Staphylococcus aureus NRS119 incubated for 16 to 20 hrs by microdilution method; assay type: functional
[8] = tested on: Staphylococcus aureus; assay: Antibacterial activity against mecA-positive multidrug resistant Staphylococcus aureus NRS120 incubated for 16 to 20 hrs by microdilution method; assay type: functional
[9] = tested on: Staphylococcus aureus; assay: Antibacterial activity against vancomycin/methicillin-resistant Staphylococcus aureus VRS1 clinical isolate incubated for 16 to 20 hrs by microdilution method; assay type: functional
[10] = tested on: Staphylococcus aureus; assay: Antibacterial activity against vancomycin/methicillin-resistant Staphylococcus aureus VRS2 clinical isolate incubated for 16 to 20 hrs by microdilution method; assay type: functional
[11] = tested on: Staphylococcus epidermidis; assay: Antibacterial activity against Staphylococcus epidermidis ATCC 35547 incubated for 16 to 20 hrs by microdilution method; assay type: functional
Method in brief: (§2)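 CLSI broth microdilution. 2-fold serial dilutions were made in cation-adjusted Mueller–Hinton broth, with 5% lysed horse blood added for Streptococcus strains, in triplicate. Inoculum 5×10^5 CFU/mL. Plates incubated 36 °C for 16–20 h. MIC taken as the lowest concentration visibly inhibiting growth.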

[12] = tested on: Staphylococcus haemolyticus; assay: Antibacterial activity against Staphylococcus haemolyticus ATCC 29970 incubated for 16 to 20 hrs by microdilution method; assay type: functional
[13] = tested on: Streptococcus oralis; assay: Antibacterial activity against Streptococcus oralis ATCC 9811 incubated for 16 to 20 hrs by microdilution method; assay type: functional; method in brief: as §2
[14] = tested on: Streptococcus pyogenes; assay: Antibacterial activity against Streptococcus pyogenes ATCC 49399 incubated for 16 to 20 hrs by microdilution method; assay type: functional; method in brief: as §2
[15] = tested on: Bacillus cereus; assay: Antibacterial activity against Bacillus cereus ATCC 13061 incubated for 16 to 20 hrs by microdilution method; assay type: functional; method in brief: as §2
[16] = tested on: Bacillus licheniformis; assay: Antibacterial activity against Bacillus licheniformis ATCC 12759 incubated for 16 to 20 hrs by microdilution method; assay type: functional; method in brief: as §2
[17] = tested on: Enterococcus faecalis; assay: Antibacterial activity against methicillin-susceptible Enterococcus faecalis ATCC 29212 incubated for 16 to 20 hrs by microdilution method; assay type: functional; method in brief: as §2
[18] = tested on: Enterococcus faecalis; assay: Antibacterial activity against vancomycin-resistant Enterococcus faecalis 99 clinical isolate incubated for 16 to 20 hrs by microdilution method; assay type: functional
[19] = tested on: Enterococcus faecium; assay: Antibacterial activity against Enterococcus faecium NCTC 7171 incubated for 16 to 20 hrs by microdilution method; assay type: functional; method in brief: as §2
[20] = tested on: Klebsiella pneumoniae; assay: Antibacterial activity against Klebsiella pneumoniae ATCC 700603 incubated for 16 to 20 hrs by microdilution method; assay type: functional; method in brief: as §2
[21] = tested on: Acinetobacter baumannii; assay: Antibacterial activity against Acinetobacter baumannii ATCC 17961 incubated for 16 to 20 hrs by microdilution method; assay type: functional; method in brief: as §2
[22] = tested on: Pseudomonas aeruginosa; assay: Antibacterial activity against Pseudomonas aeruginosa […] incubated for 16 to 20 hrs by microdilution method; assay type: functional; method in brief: as §2
[23] = tested on: Escherichia coli; assay: Antibacterial activity against Escherichia coli ATCC 25922 incubated for 16 to 20 hrs by microdilution method; assay type: functional; method in brief: as §2
[24] = tested on: Klebsiella aerogenes; assay: Antibacterial activity against Enterobacter aerogenes ATCC 35029 incubated for 16 to 20 hrs by microdilution method; assay type: functional; method in brief: as §2
[25] = tested on: Mus musculus; assay: AUC (0 to last) in ICR mouse peritonitis model infected with methicillin resistant Staphylococcus aureus ATCC 27660 at 10 mg/kg, iv administered as single dose measured up to 8 hrs by UPLC analysis; assay type: ADME, organism-based; set-up: dose 10 mg/kg, time 0 - last, route intravenous; conditions: in vivo, 8 h; method in brief: as §1

Structure (SMILES) | MIC [1] [µg/mL] | IC50 [3] [µg/mL] | Activity [4] [%] | MIC [6] [µg/mL] | MIC [7] [µg/mL] | MIC [8] [µg/mL] | MIC [9] [µg/mL] | MIC [10] [µg/mL] | MIC [11] [µg/mL] | MIC [12] [µg/mL] | MIC [13] [µg/mL] | MIC [14] [µg/mL] | MIC [15] [µg/mL] | MIC [16] [µg/mL] | MIC [17] [µg/mL] | MIC [18] [µg/mL] | MIC [19] [µg/mL] | MIC [20] [µg/mL] | MIC [21] [µg/mL] | MIC [22] [µg/mL] | other results
N#Cc1ccc(/C=C/c2nc3ccccc3c(=O)n2-c2cccc(O)c2)cc1 | 0.03 (≈ 0.0821 µM) | 53.6 (≈ 147 µM) | < 1 | 0.25 (≈ 0.684 µM) | 0.125 (≈ 0.342 µM) | 0.125 (≈ 0.342 µM) | 0.5 (≈ 1.37 µM) | 0.06 (≈ 0.164 µM) | 0.125 (≈ 0.342 µM) | 0.125 (≈ 0.342 µM) | > 128 | > 128 | > 128 | > 128 | 128 (≈ 350 µM) | 64 (≈ 175 µM) | > 128 | ≥ 16 | ≥ 16 | ≥ 16 | AUClast [2]: 26.8 µg·min/mL; MIC [5]: 0.5 µg/mL (≈ 1.37 µM); MIC [23]: ≥ 16 µg/mL; MIC [24]: ≥ 16 µg/mL
CN[C@@H](CC(C)C)C(=O)N[C@H]1C(=O)N[C@@H](CC(N)=O)C(=O)N[C@H]2C(=O)N[C@H]3C(=O)N[C@H](C(=O)N[C@@H](C(=O)O)c4cc(O)cc(O)c4-c4cc3ccc4O)[C@H](O)c3ccc(c(Cl)c3)Oc3cc2cc(c3O[C@H]2O[C@@H](CO)[C@H](O)[C@@H](O)[C@@H]2O[C@@H]2C[C@@](C)(N)[C@@H](O)[C@@H](C)O2)Oc2ccc(cc2Cl)[C@H]1O | – | – | – | – | – | – | 512 (≈ 353 µM) | 64 (≈ 44.2 µM) | 16 (≈ 11 µM) | – | 0.5 (≈ 0.345 µM) | 0.5 (≈ 0.345 µM) | 1 (≈ 0.69 µM) | – | – | – | – | – | – | – | –
CS(=O)(=O)Nc1cccc(-n2c(/C=C/c3ccc(C#N)cc3)nc3ccccc3c2=O)c1 | 0.004 (≈ 0.00904 µM) | 33.4 (≈ 75.5 µM) | < 1 | 0.5 (≈ 1.13 µM) | 0.5 (≈ 1.13 µM) | 0.25 (≈ 0.565 µM) | 0.5 (≈ 1.13 µM) | 0.125 (≈ 0.282 µM) | 0.125 (≈ 0.282 µM) | 0.125 (≈ 0.282 µM) | > 128 | > 128 | > 128 | > 128 | > 128 | 128 (≈ 289 µM) | > 128 | ≥ 16 | ≥ 16 | ≥ 16 | AUClast [2]: 31 µg·min/mL; MIC [5]: 0.25 µg/mL (≈ 0.565 µM); MIC [23]: ≥ 16 µg/mL; MIC [24]: ≥ 16 µg/mL
N#Cc1ccc(/C=C/c2nc3ccccc3c(=O)n2-c2cccc(N)c2)cc1 | 0.5 (≈ 1.37 µM) | 77.2 (≈ 212 µM) | 3.3 | 4 (≈ 11 µM) | 4 (≈ 11 µM) | 4 (≈ 11 µM) | 8 (≈ 22 µM) | 4 (≈ 11 µM) | 0.125 (≈ 0.343 µM) | 1 (≈ 2.74 µM) | > 128 | > 128 | > 128 | > 128 | > 128 | 16 (≈ 43.9 µM) | > 128 | ≥ 16 | ≥ 16 | ≥ 16 | AUClast [25]: 204 µg·min/mL; MIC [23]: ≥ 16 µg/mL; MIC [24]: ≥ 16 µg/mL
